Measured values reported in ChEMBL document CHEMBL3272228, “Antimalarial activity of some novel derivatives of 2,4-diamino-5(p-chlorophenyl)-6-ethylpyrimidine (pyrimethamine)” (J Med Chem, 1976).
Active and inactive are the calls of the source. The calls are words filed in the database; no cut-off is given here.

How the values were obtained:
[1] = system: Plasmodium berghei; assay: Antimalarial activity against Plasmodium berghei KBG13 infected in mouse assessed as minimum dose required for activity; assay type: functional; settings: for minimal effective dose: read-out: MED
Procedure, shortened: (§1)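 P. berghei strain KBG 13 in mice, groups of five treated, doses up to 640 mg/kg. Scored as increase in mean survival time in days over controls and as cured/treated. Reported values are the lowest dose giving any cure and the lowest dose showing activity.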

[2] = system: Plasmodium berghei; assay: Antimalarial activity against Plasmodium berghei KBG13 infected in mouse assessed as increase in host mean survival time at 640 mg/kg; assay type: functional
Procedure, shortened: (§2)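 Mice infected with Plasmodium berghei strain KBG 13. Five mice per dose group, with doses up to 640 mg/kg. Read-out is the increase in mean survival time in days, with cured/treated counts recorded. The minimum active dose is the lowest dose showing activity, and survival gain is also reported at that dose.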

[3] = system: Plasmodium berghei; assay: Antimalarial activity against Plasmodium berghei KBG13 infected in mouse assessed as increase in host mean survival time at minimum dose; assay type: functional; procedure, shortened: as §2
[4] = system: Plasmodium berghei; assay: Antimalarial activity against Plasmodium berghei KBG13 infected in mouse assessed as disease cures at 640 mg/kg; assay type: functional, organism-based; set-up: dose 640 mg/kg; procedure, shortened: as §1
[5] = system: Plasmodium berghei; assay: Antimalarial activity against Plasmodium berghei KBG13 infected in mouse assessed as minimum dose required for disease cures; assay type: functional; procedure, shortened: as §1
[6] = system: Plasmodium gallinaceum; assay: Antimalarial activity against Plasmodium gallinaceum infected in chicks assessed as increase in host survival time at 100 to 160 mg/kg; assay type: functional; settings: dose mg/kg 100-160
Procedure, shortened: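 Chicks infected with Plasmodium gallinaceum, in limited testing at doses of 100-160 mg/kg. Activity is expressed as T/C in days of survival at the respective dose levels.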

[7] = system: Plasmodium gallinaceum; assay: Antimalarial activity against Plasmodium gallinaceum infected in chicks assessed as increase in host survival at 120 mg/kg; assay type: functional, organism-based; set-up: dose 120 mg/kg
Procedure, shortened: (§3)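 P. gallinaceum in chicks given doses of 100–160 mg/kg. Activity is expressed as T/C, the increase in survival time in days.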

[8] = system: Mus musculus; assay: Toxicity in mouse infected with Plasmodium berghei KBG13 assessed as animal death at 640 mg/kg; assay type: organism-based; set-up: dose 640 mg/kg; settings: in vivo
[9] = organism: Mus musculus; assay: Toxicity in mouse infected with Plasmodium berghei KBG13 assessed as animal death at 2 times minimum curative dose; assay type: organism-based; settings: in vivo
[10] = system: Plasmodium gallinaceum; assay: Antimalarial activity against Plasmodium gallinaceum infected in chicks assessed as increase in host survival; assay type: functional, organism-based; procedure, shortened: as §3
[11] = organism: Mus musculus; assay: Toxicity in mouse infected with Plasmodium berghei KBG13 assessed as animal death at 4 times minimum curative dose; assay type: organism-based; settings: in vivo

`C/C(=N/O)c1nc(N)nc(N)c1-c1ccc(Cl)cc1` gave a minimal effective dose [1] of 160 mg/kg, an MST [2] of 5.4 days and an MST [3] of 3.4 days.

`CC(=O)NC(C)c1nc(N)nc(N)c1-c1ccc(Cl)cc1` (racemic) was tested, and the Activity [4] was “inactive”, the Activity [5] was “inactive” and the Activity [1] was “inactive”. For the same compound, the Activity [3] was “inactive”.

`C/C(=N/N)c1nc(N)nc(N)c1-c1ccc(Cl)cc1` showed a minimal effective dose [1] of 160 mg/kg, an MST [2] of 14.8 days and an MST [3] of 8.4 days.

For `CC(O)c1nc(N)nc(N)c1-c1ccc(Cl)cc1` (racemic), the Activity [4] was “Active”, the minimal effective dose [1] was 80 mg/kg and the MST [6] was 5.4 days. The MST [3] was 4.7 days.

With `COC(C)(OC)c1nc(N)nc(N)c1-c1ccc(Cl)cc1` the Activity [4] was “Active”, the MCD [5] was 320 mg/kg and the minimal effective dose [1] was 40 mg/kg. The MST [6] was 5.4 days and the MST [3] was 4.5 days.

With `C/C(c1nc(N)nc(N)c1-c1ccc(Cl)cc1)=[N+](\C)[O-]` the MCD [5] was 640 mg/kg, the Activity [7] was “inactive” and the minimal effective dose [1] was 160 mg/kg. For the same compound, the MST [3] was 3.1 days.

`C/C(=N\NC(=N)N)c1nc(N)nc(N)c1-c1ccc(Cl)cc1` was tested, and the Activity [4] was “inactive”, the Activity [5] was “inactive” and the Activity [1] was “inactive”. For the same compound, the Activity [3] was “inactive”.

In the case of `CN/N=C(\C)c1nc(N)nc(N)c1-c1ccc(Cl)cc1`, the Activity [5] was “inactive”, the Activity [1] was “inactive” and the Activity [8] was “Toxic”. For the same compound, the Activity [3] was “inactive”.

`CCc1nc(N)nc(N)c1-c1ccc(Cl)cc1` [PYRIMETHAMINE] was tested, and the MCD [5] was 40 mg/kg and the Activity [9] was “Toxic”.

With `CCN(CC)CCCC(C)NC(C)c1nc(N)nc(N)c1-c1ccc(Cl)cc1` (configuration not stated) the Activity [10] was “inactive”.

In the case of `CCOC(C)(OCC)c1nc(N)nc(N)c1-c1ccc(Cl)cc1`, the Activity [11] was “Non-toxic”, the Activity [4] was “Active” and the MCD [5] was 160 mg/kg. It also gave a minimal effective dose [1] of 20 mg/kg, an MST [6] of 5.4 days and an MST [3] of 3.5 days.

`CC(=O)c1nc(N)nc(N)c1-c1ccc(Cl)cc1` was tested, and the MCD [5] was 320 mg/kg, the minimal effective dose [1] was 80 mg/kg and the Activity [8] was “Toxic”. For the same compound, the MST [3] was 5.9 days.

For `C/C(=N\N(C)C)c1nc(N)nc(N)c1-c1ccc(Cl)cc1`, the MCD [5] was 320 mg/kg, the minimal effective dose [1] was 40 mg/kg and the Activity [8] was “Toxic”. It also gave an MST [3] of 3.8 days.

With `CC(N)c1nc(N)nc(N)c1-c1ccc(Cl)cc1` (configuration not stated) the Activity [4] was “inactive”, the Activity [5] was “inactive” and the Activity [1] was “inactive”. The Activity [3] was “inactive”.
